Data from ChEMBL document CHEMBL1122504, “Heterocyclic Quinones. 4. A new highly cytotoxic drug: 6,7-bis(1-aziridinyl)-5,8-quinazolinedione” (1983).
“And” between values parts separate entries of the source, which are not always exact repeats. Equal values may be shown once.

Experiments:
P388 [1] = test: MST of treated animal over control when administered at a dose of 10 mg/kg intraperitoneally on Q01Dx05 treatment schedule; format: functional, Mus musculus; conditions: route intraperitoneal
Procedure, shortened: (§1)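 P388 leukaemia: DBA/2 mice inoculated with 10^6 cells on day 0; treatment began day 1 at the stated route and schedule. Drug was dissolved in 0.15 M NaCl saline. The read-out was median survival time (MST, days), with toxicity taken as survivors on day 5. T/C% = treated MST/control MST × 100; ≥125% is considered significant.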

P388 [2] = test: Number of survivors of P388 lymphocytic leukemia cell line on day 5/ number of treated mice at a dose of 3 ip injection of 10 mg/kg on Q04Dx03 treatment schedule; 10/10; format: functional, Mus musculus; conditions: route intraperitoneal
L1210 [3] = test: Number of survivors of L1210 cell line on day 5/ number of treated mice at a dose of 2ip injection of 10 mg/kg on Q01Dx02 treatment schedule; 10/10; format: functional, Mus musculus
P388 [4] = test: Median survival time of P388 lymphocytic leukemia cell line after a dose of 20 mg/kg administered perorally on Q01Dx07 treatment schedule; format: functional, Mus musculus; conditions: route oral; procedure, shortened: as §1
B16 [5] = test: Median survival time of […] melanocarcinoma cell line after a dose of 2.5 mg/kg administered intraperitoneally on Q01Dx01 treatment schedule; format: functional, Mus musculus; conditions: route intraperitoneal
Procedure, shortened: (§2)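 B16 melanocarcinoma: C57Bl/6 mice implanted sc with cell suspension on day 0; single ip dose in 0.15 M NaCl saline given on day 1. Median survival time was recorded in days, with toxicity taken as survivors on day 5. T/C% = treated MST/control MST × 100; >125% is considered significant.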

P388 [6] = test: Median survival time of P388 lymphocytic leukemia cell line after a dose of 5 mg/kg administered intravenously on Q01Dx01 treatment schedule; format: functional, Mus musculus; conditions: route intravenous; procedure, shortened: as §1
P388 [7] = test: MST of treated animal over control when administered at a dose of 2.5 mg/kg intravenously on Q01Dx01 treatment schedule; format: functional, Mus musculus; conditions: route intravenous; procedure, shortened: as §1
P388 [8] = test: MST of treated animal over control when administered at a dose of 15 mg/kg perorally on Q01Dx07 treatment schedule; format: functional, Mus musculus; conditions: route oral; procedure, shortened: as §1
L1210 [9] = test: MST of treated animal over control when administered at a dose of 10 mg/kg intraperitoneally on Q01Dx01 treatment schedule in L1210 cell lines; format: functional, Mus musculus; conditions: route intraperitoneal
Procedure, shortened: (§3)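 L1210 leukaemia: DBA/2 mice inoculated ip with 10^5 cells on day 0, with ip drug in 0.15 M NaCl saline on the stated schedule. The read-out was median survival time in days, with toxicity taken as survivors on day 5. T/C% = treated MST/control MST × 100; >125% is considered significant.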

B16 [10] = test: Number of survivors of B16 melanocarcinoma cell line on day 5/ number of treated mice at a dose of 1 ip injection of 2.5 mg/kg on Q01Dx01 treatment schedule; 10/10; format: functional, Mus musculus; conditions: route intraperitoneal
B16 [11] = test: MST of treated animal over control when administered at a dose of 2.5 mg/kg intraperitoneally on Q01Dx01 treatment schedule in B16 melanocarcinoma cell lines; format: functional, Mus musculus; conditions: route intraperitoneal; procedure, shortened: as §2
P388 [12] = test: Number of survivors of P388 lymphocytic leukemia cell line on day 5/ number of treated mice at a dose of 7po injection of 15 mg/kg on Q01Dx07 treatment schedule; 10/10; format: functional, Mus musculus
P388 [13] = test: MST of treated animal over control when administered at a dose of 10 mg/kg intraperitoneally on Q04Dx03 treatment schedule; format: functional, Mus musculus; conditions: route intraperitoneal; procedure, shortened: as §1
L1210 [14] = test: Number of survivors of L1210 cell line on day 5/ number of treated mice at a dose of 5ip injection of 10 mg/kg on Q01Dx05 treatment schedule; 10/10; format: functional, Mus musculus
Salmonella typhimurium [15] = test: Mutagenesis test was performed at 40 uM concentration in Salmonella Typhimurium TA 98; format: functional, Salmonella enterica subsp. enterica serovar Typhimurium
Procedure, shortened: (§4)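 Salmonella typhimurium his auxotrophs TA98 and TA100 were tested by liquid suspension without metabolic activation. Overnight Oxoid nutrient broth cultures were subcultured, grown 2 h, then exposed to drug for 5 h. Cells were washed, resuspended to A650 2.50, and plated in top agar (0.6% agar, 0.6% NaCl). His+ revertants per plate were counted after 48 h at 37 °C; values are means of three assays.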

P388 [16] = test: MST of treated animal over control when administered at a dose of 10 mg/kg intraperitoneally on Q01Dx01 treatment schedule; format: functional, Mus musculus; conditions: route intraperitoneal; procedure, shortened: as §1
L1210 [17] = test: Concentration that decreases the growth rate of the L1210 cells by 50% after 48 hr of culture; format: functional; conditions: Mus musculus, L1210, 48 h; read-out: ID50 (the source's name)
Procedure, shortened: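 L1210 leukemia cells cultured with increasing drug concentrations for 48 h at 37 °C under 5% CO2. Percentage inhibition of control growth was fitted by least-squares linear regression against log dose, and the concentration lowering control growth by 50% was estimated from the regression equation.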

P388 [18] = test: MST of treated animal over control when administered at a dose of 20 mg/kg intraperitoneally on Q01Dx01 treatment schedule; format: functional, Mus musculus; conditions: route intraperitoneal; procedure, shortened: as §1
P388 [19] = test: MST of treated animal over control when administered at a dose of 15 mg/kg intravenously on Q01Dx01 treatment schedule; format: functional, Mus musculus; conditions: route intravenous; procedure, shortened: as §1
P388 [20] = test: MST of treated animal over control when administered at a dose of 5 mg/kg intraperitoneally on Q01Dx05 treatment schedule; format: functional, Mus musculus; conditions: route intraperitoneal; procedure, shortened: as §1
P388 [21] = test: Number of survivors of P388 lymphocytic leukemia cell line on day 5/ number of treated mice at a dose of 5 ip injection of 10 mg/kg on Q01Dx05 treatment schedule; 10/10; format: functional, Mus musculus; conditions: route intraperitoneal
Sarcoma-180 = test: Median survival time of sarcoma 180 cell line after a dose of 20 mg/kg administered intraperitoneally on Q01Dx01 treatment schedule; format: functional, Mus musculus; conditions: route intraperitoneal
Procedure, shortened: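 Sarcoma 180 was inoculated ip in Swiss mice (10^6 cells, day 0), and drug was given ip in 0.15 M NaCl saline. Median survival time was recorded in days; antitumor activity was expressed as treated MST over control MST ×100, significant above 125%.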

P388 [22] = test: MST of treated animal over control when administered at a dose of 5 mg/kg intravenously on Q01Dx01 treatment schedule; format: functional, Mus musculus; conditions: route intravenous; procedure, shortened: as §1
L1210 [23] = test: MST of treated animal over control when administered at a dose of 10 mg/kg intraperitoneally on Q01Dx02 treatment schedule in L1210 cell lines; format: functional, Mus musculus; conditions: route intraperitoneal; procedure, shortened: as §3
Salmonella typhimurium [24] = test: Mutagenesis test was performed at 20 uM concentration in Salmonella Typhimurium TA 98; format: functional, Salmonella enterica subsp. enterica serovar Typhimurium; procedure, shortened: as §4
L1210 [25] = test: Number of survivors of L1210 cell line on day 5/ number of treated mice at a dose of 9ip injection of 5 mg/kg on Q01Dx09 treatment schedule; 10/10; format: functional, Mus musculus
P388 [26] = test: Number of survivors of P388 lymphocytic leukemia cell line on day 5/ number of treated mice at a dose of 1 i.v. injection of 2.5 mg/kg on Q01Dx01 treatment schedule; 9/10; format: functional, Mus musculus; conditions: route intravenous
L1210 [27] = test: Median survival time of L1210 cell line after a dose of 10 mg/kg administered intraperitoneally on Q01Dx01 treatment schedule; format: functional, Mus musculus; conditions: route intraperitoneal; procedure, shortened: as §3
L1210 [28] = test: Median survival time of L1210 cell line after a dose of 10 mg/kg administered intraperitoneally on Q01Dx05 treatment schedule; format: functional, Mus musculus; conditions: route intraperitoneal; procedure, shortened: as §3

## O=C1C(N2CC2)=C(N2CC2)C(=O)c2ncncc21
P388 [1]
  T/C: 84%
P388 [2]
  Toxicity Survivors: 10
L1210 [3]
  Toxicity Survivors: 10
P388 [4]
  MST: 7.6 days
B16 [5]
  MST: 15.7 days
P388 [6]
  MST: 10.4 days
P388 [7]
  T/C: 103%
P388 [8]
  T/C: 100%
L1210 [9]
  T/C: 114%
B16 [10]
  Toxicity Survivors: 10
B16 [11]
  T/C: 121%
P388 [12]
  Toxicity Survivors: 10
P388 [13]
  T/C: 132%
L1210 [14]
  Toxicity Survivors: 10
Salmonella typhimurium [15]
  Revertants/plate: 334
P388 [16]
  T/C: 118%
L1210 [17]
  IC50: 0.02 µg/mL and 80 nM
P388 [18]
  T/C: 134%
P388 [19]
  T/C: 139% and 114%
P388 [20]
  T/C: 138%
P388 [21]
  Toxicity Survivors: 10
Sarcoma-180
  MST: 19 days
P388 [22]
  T/C: 103%
L1210 [23]
  T/C: 104%
Salmonella typhimurium [24]
  Revertants/plate: 98
L1210 [25]
  Toxicity Survivors: 10
P388 [26]
  Toxicity Survivors: 9
L1210 [27]
  MST: 9.4 days
L1210 [28]
  MST: 9.1 days
